Consider 9 compounds from ChEMBL document CHEMBL1150277, “Benzofuran-based hybrid compounds for the inhibition of cholinesterase activity, beta amyloid aggregation, and abeta neurotoxicity” (J Med Chem, 2008).

For data set [1], the target named is Acetylcholinesterase (Homo sapiens, UniProt P22303). Put plainly: Inhibition of human recombinant AchE after 20 mins by Ellman's method. (DTNB colorimetry detects thiols as they appear.)
Data set [2] has as its target Cholinesterase (Homo sapiens, UniProt P06276). Put plainly: Inhibition of human serum BuchE after 20 mins by Ellman's method.
The nature of data set [3]: Inhibition of Amyloid beta 25-35 fibril formation. The gist of the method:
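In vitro assay of Aβ25-35 fibril formation read by UV-vis measurements, with electron microscopy also used. IC50 is the inhibitor concentration that lowers fibril formation to 50% of the untreated control value.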

A short description of data set [4]: Lipophilicity, log P of the compound. The class given is physicochemical. Conditions: octanol/water.
In data set [5] the test system is SH-SY5Y. In words: Neuroprotective effect against Amyloid beta 25-35-induced neurotoxicity in human SH-SY5Y cells assessed as neuronal viability after 3 hrs by MTT assay. In kind it is functional, cell-based. The gist of the method:
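Human neuronal-like SH-SY5Y cells were incubated 3 h with 10 µM Aβ25-35 peptide, with or without compound at 1-30 µM. Viability was read by colorimetric MTT assay. IC50 is the concentration giving 50% inhibition of peptide toxicity, as mean ± SD of at least two independent experiments.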
For orientation: Tetrazolium dyes change colour on reduction, which living cells bring about.

Data set [6] relates to SH-SY5Y. Put plainly: Neuroprotective effect against Amyloid beta 25-35-induced neurotoxicity in human SH-SY5Y cells assessed as neuronal viability at 10 to 30 uM after 3 hrs by MTT assay. In kind it is functional. The procedure, abridged:
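SH-SY5Y cells were exposed 3 h to 10 µM Aβ25-35 peptide, with or without varied compound concentrations. Viability was measured by MTT and expressed as percentage of control cells, as mean ± SD of three independent experiments. Comparison was against the untreated sample by ANOVA with Dunnett post hoc test.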

Sequence of Acetylcholinesterase (P22303 whole entry): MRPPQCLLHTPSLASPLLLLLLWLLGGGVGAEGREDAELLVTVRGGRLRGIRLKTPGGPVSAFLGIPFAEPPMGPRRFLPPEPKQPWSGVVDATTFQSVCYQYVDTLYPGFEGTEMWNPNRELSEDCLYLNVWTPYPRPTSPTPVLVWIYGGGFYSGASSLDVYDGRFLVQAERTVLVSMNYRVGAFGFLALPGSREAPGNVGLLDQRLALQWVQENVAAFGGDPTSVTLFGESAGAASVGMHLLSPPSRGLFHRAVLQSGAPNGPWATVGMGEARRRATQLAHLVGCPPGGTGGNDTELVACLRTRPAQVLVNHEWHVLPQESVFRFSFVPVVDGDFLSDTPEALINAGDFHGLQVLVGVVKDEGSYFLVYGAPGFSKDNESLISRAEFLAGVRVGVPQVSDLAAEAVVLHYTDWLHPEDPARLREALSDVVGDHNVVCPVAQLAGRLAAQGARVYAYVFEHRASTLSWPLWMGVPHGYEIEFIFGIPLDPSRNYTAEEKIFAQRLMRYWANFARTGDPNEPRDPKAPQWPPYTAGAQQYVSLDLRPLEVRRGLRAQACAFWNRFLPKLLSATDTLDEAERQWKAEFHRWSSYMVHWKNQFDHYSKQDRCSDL
Sequence of Cholinesterase (P06276 whole entry): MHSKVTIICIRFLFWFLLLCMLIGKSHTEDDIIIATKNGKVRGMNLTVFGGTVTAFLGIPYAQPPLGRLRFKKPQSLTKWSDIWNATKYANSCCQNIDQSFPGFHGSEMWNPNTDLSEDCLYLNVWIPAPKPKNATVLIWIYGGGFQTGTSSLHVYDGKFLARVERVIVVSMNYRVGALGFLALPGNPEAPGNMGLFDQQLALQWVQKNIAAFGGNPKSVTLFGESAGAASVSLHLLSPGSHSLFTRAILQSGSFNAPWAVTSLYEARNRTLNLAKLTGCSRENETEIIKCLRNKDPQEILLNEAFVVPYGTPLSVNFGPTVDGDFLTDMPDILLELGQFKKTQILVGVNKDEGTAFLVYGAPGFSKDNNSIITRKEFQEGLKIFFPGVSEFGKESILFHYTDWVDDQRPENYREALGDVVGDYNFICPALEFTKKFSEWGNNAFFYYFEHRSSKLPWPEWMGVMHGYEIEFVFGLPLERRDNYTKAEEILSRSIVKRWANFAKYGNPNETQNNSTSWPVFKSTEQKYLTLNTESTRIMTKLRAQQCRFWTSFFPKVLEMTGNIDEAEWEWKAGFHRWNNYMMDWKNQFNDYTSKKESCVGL

The term IC50 denotes the midpoint of a concentration-inhibition curve. Take `COc1ccc(C(=O)c2c(-c3ccc(OCCCCCCCN(C)Cc4ccccc4)cc3)oc3ccccc23)cc1`: the IC50 in data set [1] stood at 281 µM; in data set [2] it was 89.1 µM.

Regarding `COc1cccc(C(=O)c2c(-c3ccc(OCCCCCCCN(C)Cc4ccccc4)cc3)oc3ccccc23)c1`, the IC50 in data set [1] worked out at 127 µM; in data set [2], 21.7 µM.

As for `Cc1ccc(C(=O)c2c(-c3ccc(OCCCCCCCN(C)Cc4ccccc4)cc3)oc3ccccc23)cc1`, the IC50 in data set [1] came out at 10.5 µM; in data set [2] it was 1.82 µM; in data set [3], 13 µM.

In general, logP refers to a log measure of how a compound divides between an organic and an aqueous phase. A lower logP goes with a more hydrophilic compound. For the compound `CN(CCCCCCCOc1ccc(-c2cc3ccccc3o2)cc1)Cc1ccccc1`, the IC50 in data set [1] was 32.6 µM; in data set [2] it was 0.28 µM; in data set [3], 7 µM. The compound further yielded a logP in data set [4] of 6.8.

`COc1ccc(C(=O)c2c(-c3ccc(OCCCCCCCN(C)Cc4ccccc4)cc3)oc3ccccc23)cc1OC`: the IC50 came to 177 µM in data set [1] and 74.1 µM in data set [2].

Take `Cc1cccc(C(=O)c2c(-c3ccc(OCCCCCCCN(C)Cc4ccccc4)cc3)oc3ccccc23)c1`: the results for the IC50 in data set [1] and in data set [2] were 127 µM and 40.9 µM, respectively.

Take `CN(CCCCCCCOc1ccc(-c2oc3ccccc3c2C(=O)c2ccccc2)cc1)Cc1ccccc1`: the IC50 was 5.6 µM in data set [5], 40.7 µM in data set [1], 38.1 µM in data set [2] and 12.5 µM in data set [3]. For the same compound, the logP in data set [4] stood at 8. In addition, the Activity in data set [6] was determined as 63%.

With `CC(=O)c1c(-c2ccc(OCCCCCCCN(C)Cc3ccccc3)cc2)oc2ccccc12`, the IC50 was determined as 17.4 µM in data set [1] and 1.83 µM in data set [2].

In data set [3], `COc1cc(/C=C/C(=O)CC(=O)/C=C/c2ccc(O)c(OC)c2)ccc1O` [CURCUMIN] yielded an IC50 of 10 µM.
